# Measurements from the RNAGym collection of RNA variant scans (doi:10.1126/science.aae0568).
# Variants at the floor of the assay were thinned out.
# B1: tRNA (parent)
# chain: GUUCCGUUGGCGUAAUGGUAACGCGUCUCCCUCCUAAGGAGAAGACUGCGGGUUCGAGUCCCGUACGGAACG
# Variants of: B1
# Experiment: yeast fitness relative to wild type (ratio to wild type); higher = fitter; tRNA-Arg(CCU), competitive growth, 37 C, YPD
# Procedure, shortened: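 Genotype frequency changes were the basis for Darwinian fitness relative to wild type. The frequencies came from 100-nucleotide paired-end sequencing of gene amplicons from the start population and each end population of pooled yeast strains with tRNA-Arg(CCU) gene variants at the native locus. Competition ran in YPD at 37°C for 24 hours in six replicates, genotypes needed ≥ 100 starting reads, and estimates < 0.5 were set to 0.5.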
row,Variant,yeast fitness
1,U26G C46G A65C,0.563
2,C27A A42C,0.751
3,C27A A42G,0.791
4,C27A A45C G56C C60U G68U,≤ 0.5
5,U26G G39C G58A C66U,≤ 0.5
6,U26G C31U,1.02
7,U26G C31A,0.804
8,C27A A37C A43G C55G,≤ 0.5
9,C27A C34G A42G G50A C62G,≤ 0.5
10,C27A A36U A37U A65U A70G,≤ 0.5
11,C27A C30A U35C C46G,≤ 0.5
12,C27A A57G,0.787
13,C27A A57U,0.737
14,C27A A57C,0.669
15,C27A C61U,0.891
16,C27A C61G,0.665
17,C27A A40G C46G C62G,0.687
18,C27A G41C A43C A45U,≤ 0.5
19,C27A A45C G68A,0.619
20,U26G G67A,0.81
21,C27A A36U A37U A65G,≤ 0.5
22,C27A A36G A70U,0.561
23,C27A C31G A65U A70G,≤ 0.5
24,U26G C61U,0.864

row,Variant,yeast fitness
1,C27A A65U G67C,0.613
2,U26G U35A,0.589
3,U26G U35C,0.657
4,C27A C31G A65U,0.679
5,C27A A45G,0.874
6,C27A A45C,0.796
7,C27A C34G G38A G63C,≤ 0.5
8,C27A C62U A65C,0.63
9,C27A C33U G44C A45U G50C G67A,≤ 0.5
10,C27A C33G A45C,0.53
11,C27A C30U,0.7
12,C27A C30G,0.634
13,C27A C29U C49U,≤ 0.5
14,C27A A36C A40G C62A,≤ 0.5
15,U26G U32A G63A,≤ 0.5
16,U26G U32A G51A,≤ 0.5
17,C27A C30A A43C C62G,≤ 0.5
18,C27A A43C,0.939
19,C27A A43U,1.03
20,C27A A43G,0.778
21,U26G C34U G44C G56A,≤ 0.5
22,C27A C33A A42U,0.619
23,C27A A42C A57G,≤ 0.5
24,C27A A70G,0.857

row,Variant,yeast fitness
1,C27A C33U G52C C62G,0.579
2,U26G C31U C62U,0.695
3,C27A A42G U54C,≤ 0.5
4,C27A C34A G67U A69C,≤ 0.5
5,U26G U28A,0.62
6,C27A A36G C46A G50A G51C,≤ 0.5
7,C27A A45C C49A C61U,≤ 0.5
8,U26G C61U G63C A65G,0.799
9,U26G C33G C34G A40U G68A,≤ 0.5
10,C27A C29U A40G,≤ 0.5
11,U26G C60A,0.593
12,U26G G44A A69U,0.673
13,U26G U35A A69G A70G,0.732
14,U26G C33A A42U C55G,0.556
15,C27A C31G,0.957
16,C27A C31A A37C C46G,≤ 0.5
17,C27A A36U A37U,0.638
18,C27A A69C,0.875
19,C27A G38C A40U U53A,≤ 0.5
20,C27A C33G,0.711
21,C27A C33U,0.799
22,C27A A42U G67C A69C,0.726
23,C27A A40G A42U C61G,≤ 0.5
24,C27A C30A C66A,0.561

row,Variant,yeast fitness
1,C27A A42U G67C,0.613
2,C27A G39C C55G,≤ 0.5
3,U26G C31G U32A,0.691
4,U26G C31U U54A,0.569
5,C27A A40C A43G,≤ 0.5
6,C27A A43C C60A,≤ 0.5
7,C27A A45U C60G A65U,0.54
8,C27A C31A A69U,0.567
9,C27A C62A,0.699
10,C27A C66G,0.673
11,C27A C66U,0.868
12,C27A C66A,0.565
13,U26G C55G A65C A70U,≤ 0.5
14,C27A A37U C60U G63A,0.707
15,C27A A45U G56A C60U,≤ 0.5
16,C27A C29U C46A,0.684
17,C27A A40C C46A,0.597
18,C27A A45C G50C A65C,≤ 0.5
19,C27A A65G,1.02
20,C27A A65C,0.878
21,C27A A42C G67C A69C,≤ 0.5
22,U26G U59G,0.704
23,U26G U59A,0.663
24,C27A G39C A57U,≤ 0.5

row,Variant,yeast fitness
1,U26G C34U C49A G51A A69U,≤ 0.5
2,C27A A43C U47C,0.594
3,C27A C31G C46U,0.621
4,C27A G41C A43C,0.504
5,C27A C31G A45C C55U,≤ 0.5
6,C27A C49G U53A C62A,0.571
7,C27A C29U C61U,≤ 0.5
8,U26G U35A G41A C46U G68A,≤ 0.5
9,C27A C60G,0.657
10,C27A C29U,0.766
11,C27A C29A,0.589
12,U26G C31G A36U G41A A45C,≤ 0.5
13,C27A A40C A45U A57U A70U,0.588
14,C27A C34U C62U U64C,≤ 0.5
15,C27A C31U C33A A42U G67A,≤ 0.5
16,U26G G58A,0.881
17,U26G G58C,0.696
18,C27A A43C G44U,0.514
19,U26G C46U,1.01
20,U26G C46G C55G,≤ 0.5
21,C27A A40C,0.775
22,C27A A40G,0.843
23,U26G G48A C61U A70U,0.68
24,C27A C30U C33G A37C A57U,≤ 0.5

row,Variant,yeast fitness
1,U26G U32C,0.821
2,C27A C61U G68C,≤ 0.5
3,C27A G41C A43C A69U,≤ 0.5
4,C27A C33A C46A G63C,≤ 0.5
5,C27A C34U,0.598
6,U26G G44A,0.87
7,C27A C46U A70U,0.733
8,U26G G67C G68A,≤ 0.5
9,C27A A36G A42G C66U,≤ 0.5
10,U26G C34U A40G G51A,≤ 0.5
11,U26G G41A,0.794
12,C27A C30U A57C C62U,≤ 0.5
13,C27A G38C G68U,≤ 0.5
14,C27A C34U A42U G50C G58A G68C A69G,≤ 0.5
15,U26G G44C G58A G68C,0.529
16,C27A C31G C61U,0.669
17,C27A C31A C46G,0.688
18,C27A C33U A42U,≤ 0.5
19,C27A C49U,0.826
20,C27A C49A,0.749
21,C27A G41A U47A,≤ 0.5
22,C27A A36C A42U U64G,≤ 0.5
23,C27A C55U,0.662
24,U26G C66G,0.677

row,Variant,yeast fitness
1,C27A C30U C33G,0.634
2,C27A A37C,0.597
3,C27A A37G,0.737
4,C27A G41A U47A A69U,≤ 0.5
5,C27A C34G A40G A65G,0.799
6,C27A C34U A42C U53G,≤ 0.5
7,U26G G56A G67A,0.529
8,C27A C46U,1.05
9,C27A C46A,0.907
10,C27A G41A A45U U59G,≤ 0.5
11,C27A A45G G68C,≤ 0.5
12,U26G G56A G68U A69U,≤ 0.5
13,C27A C31A G52A U54C G58C A70G,≤ 0.5
14,C27A C46U G52A,0.644
15,C27A C31G A57C U64A G68A,≤ 0.5
16,U26G G39A C46G G68A,0.522
17,C27A C31A C49U G58C C62U U64A,≤ 0.5
18,C27A C55U A57C C61A C62G,≤ 0.5
19,C27A A36U,0.802
20,C27A C30G C49U G56C C66U,≤ 0.5
21,U26G U28A U53A,≤ 0.5
22,C27A C30U G44C,≤ 0.5
23,C27A A42C C60U,≤ 0.5
